One assay deals with MCF7. Nature of the assay: Antiproliferative activity against human MCF7 cells after 48 hrs by SRB assay. Format: functional, cell-based. Conditions: MCF7, 48 h. In a few lines: (§1)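 SRB assay run as in the NCI screen with slight modifications. Seeding: HT-29 5.0 x 10^3, M21 3.5 x 10^3, MCF7 7.5 x 10^3 cells; cells preincubated 24 h. Drug in DMSO added at 0.75 to 1.0 x 10^5 nM for 48 h. TCA fixation, sulforhodamine B staining, absorbance 530-565 nm. At least two experiments in triplicate; runs accepted only when relative SD < 10%.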
On the technique in general: In SRB staining, fixed cells bind dye roughly in proportion to their protein.

The next assay relates to M21. Nature of the assay: Antiproliferative activity against human M21 cells after 48 hrs by SRB assay. Format: functional, cell-based. Conditions: M21, 48 h. A digest of the protocol: as §1
A further assay deals with HT-29. As to the kind of experiment: Antiproliferative activity against human HT-29 cells after 48 hrs by SRB assay. Format: functional, cell-based. Conditions: HT-29, 48 h. In a few lines: as §1
A short description of assay [1]: Selectivity ratio of IC50 for human M21 cells to IC50 for human MCF7 cells. Format: functional. In a few lines: (§2)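 Ratio is IC50 in reference line over IC50 in sensitive line. […] Cells in DMEM with 5% calf serum at 37 °C. At least two experiments, triplicate cultures; assay accepted when relative SD < 10%.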
Assay [2] can be described thus: Selectivity ratio of IC50 for human HT-29 cells to IC50 for human MCF7 cells. It counts as functional. A digest of the protocol: as §2

Where only a bound is given, the exact number is not on record here.

`CCCN1CCN(c2ccc(S(=O)(=O)Oc3ccccc3C)cc2)C1=O`: the IC50 in the assay with MCF7, in the assay with M21 and in the assay on HT-29 was above 100 µM each time.

Regarding `CN1CCN(c2ccc(S(=O)(=O)Oc3cccc(Br)c3)cc2)C1=O`, the IC50 in the assay with MCF7 came out at 1.5 µM; in the assay on M21, 1.3 µM; with HT-29, 1.3 µM. Also, the “Ratio IC50” value in assay [1] came to 0.9; in assay [2] it was 0.8.

As to `CCN1CCN(c2ccc(S(=O)(=O)Oc3cccc(Br)c3)cc2)C1=O`, the IC50 was determined as 2.5 µM in the assay on MCF7, 3.4 µM with M21 and 3.8 µM in the assay on HT-29. Also, the “Ratio IC50” value in assay [1] is recorded as 1.4; in assay [2] it was 1.5.

Turning to `CCCN1CCN(c2ccc(S(=O)(=O)Oc3cccc(F)c3)cc2)C1=O`, the figures for the IC50 with MCF7, in the assay with M21 and in the assay on HT-29 were 24 µM, 12 µM and 18 µM, respectively. Besides, the “Ratio IC50” value in assay [1] stood at 0.5; in assay [2] it was 0.8.

`CCCN1CCN(c2ccc(S(=O)(=O)Oc3c(Cl)cc(Cl)cc3Cl)cc2)C1=O`: the IC50 was above 100 µM in the assay on MCF7, 56 µM in the assay on M21 and 56 µM with HT-29.

Consider `CCc1ccccc1OS(=O)(=O)c1ccc(N2CCN(C)C2=O)cc1`, for which the IC50 amounted to 26 µM with MCF7, 2.3 µM in the assay on M21 and 4.6 µM in the assay on HT-29. The “Ratio IC50” value is listed as 0.1 in assay [1] and 0.2 in assay [2].

For the compound `CCCCN1CCN(c2ccc(S(=O)(=O)Oc3ccccc3OC)cc2)C1=O`, the IC50 in the assay with MCF7 is 3.8 µM; with M21, above 100 µM; in the assay with HT-29 it was above 100 µM. In addition, the “Ratio IC50” value in assay [1] and in assay [2] was above 26 each time.

Regarding `CCCCN1CCN(c2ccc(S(=O)(=O)Oc3ccccc3)cc2)C1=O`, the concentration for half-maximal inhibition (IC50) is 8.8 µM with MCF7, above 100 µM with M21 and above 100 µM with HT-29. Further, the “Ratio IC50” value in assay [1] and in assay [2] was above 11 throughout.

With `CCN1CCN(c2ccc(S(=O)(=O)Oc3ccc(OC)c(OC)c3)cc2)C1=O`, the IC50 stood at 39.1 µM with MCF7, 35 µM with M21 and 37 µM in the assay with HT-29. The “Ratio IC50” value in assay [1] was 0.9; in assay [2] it was 1.

`Cc1ccccc1OS(=O)(=O)c1ccc(N2CCN(C)C2=O)cc1`: the IC50 with MCF7 is 5.6 µM; in the assay with M21, 2.9 µM; in the assay with HT-29, 4.8 µM. The “Ratio IC50” value in assay [1] was 0.5; in assay [2] it was 0.9.

Regarding `Cc1ccc(OS(=O)(=O)c2ccc(N3CCN(C)C3=O)cc2)cc1`, the IC50 in the assay with MCF7, in the assay with M21 and in the assay on HT-29 was above 100 µM in each case.

As to `CN1CCN(c2ccc(S(=O)(=O)Oc3cccc(F)c3)cc2)C1=O`, the figures for the IC50 with MCF7, with M21 and in the assay with HT-29 were above 100 µM, 5.8 µM and above 100 µM, respectively.

Consider `CN1CCN(c2ccc(S(=O)(=O)Oc3ccc(F)cc3)cc2)C1=O`, for which the IC50 with MCF7, with M21 and in the assay with HT-29 was above 100 µM in each case.

On to `CN1CCN(c2ccc(S(=O)(=O)Oc3ccc(Cl)cc3)cc2)C1=O`, for which the IC50 in the assay with MCF7 was above 100 µM; in the assay with M21, 43 µM; in the assay with HT-29 it was 12 µM.

For `CCN1CCN(c2ccc(S(=O)(=O)Oc3ccccc3OC)cc2)C1=O`, the IC50 in the assay on MCF7, with M21 and in the assay on HT-29 was above 100 µM each time.

As to `CCN1CCN(c2ccc(S(=O)(=O)Oc3cccc(F)c3)cc2)C1=O`, the IC50 with MCF7 was above 100 µM; in the assay on M21, 11 µM; with HT-29 it was above 100 µM.

In the case of `CN1CCN(c2ccc(S(=O)(=O)Oc3cccc([N+](=O)[O-])c3)cc2)C1=O`, the IC50 with MCF7 is above 100 µM; in the assay on M21 it was 23 µM; with HT-29 it was 26 µM.

Turning to `CCN1CCN(c2ccc(S(=O)(=O)Oc3ccc(OC)cc3)cc2)C1=O`, the IC50 with MCF7 was above 100 µM; in the assay on M21 it was 26 µM; with HT-29, 60 µM.

As usually defined, the IC50 is the concentration at which inhibition is half-maximal.
